Assay results collected from several papers.
Lines come from different studies, so protocols differ. pIC50: −log10 of the molar value.
Cell line: A549
Read-out: cell growth or viability

C#Cc1cccc(Nc2ncnc3cc(OCCOC)c(OCCOC)cc23)c1 — pIC50 (MTT; 72 h): 4.59
Cc1nc(N(Cc2ccccc2)c2ccc3c(c2)/C(=C/c2ccccc2)C(=O)N3Cc2ccccc2)c2ccccc2n1 (mixture of isomers) — pIC50 (MTT): 6.19
C=C(F)C(=O)N1CCN(c2nc(OC[C@@H]3CCCN3C)nc3c2CCN(c2cccc4cccc(Cl)c24)C3)C[C@@H]1CC#N — pIC50 (ATP luminescence): 5.66
O=C(C=Cc1ccccc1)Nc1cc(-c2ccnc(N3CCC(O)CC3)c2)ccn1 — pIC50 (MTT; 72 h): 7.07
COc1cc2ncnc(Nc3ccc4c(c3)/C(=C/c3cccc(Cl)c3)C(=O)N4C)c2cc1OC — pIC50 (MTT): 5.04
O=C(O)c1ccc2c(c1)nc(Nc1cccc(Cl)c1)c1ccncc12 — pIC50 (crystal violet; 48 h): 4.98
[NH2][Pt]([NH2])([Cl])[Cl] — pIC50 (MTT): 5.02
Cc1nc(Nc2ccc3c(c2)/C(=C/c2ccccc2)C(=O)N3Cc2ccccc2)c2ccccc2n1 — pIC50 (MTT): 4.35
Cc1ncc(CN2CCN(Cc3ccccn3)CC2)c2cc(C(=O)c3ccc4c(c3)OCCO4)oc12 — pIC50 (MTT; 72 h): 4.24
Cc1nc(N(C)c2ccc3c(c2)/C(=C/c2ccccc2Cl)C(=O)N3C)c2ccccc2n1 — pIC50 (MTT): 5.11
C=CC(=O)Nc1cc(Nc2nccc(-c3cn(C)c4ccccc34)n2)c(OC)cc1N(C)CCN(C)C — pIC50 (MTT; 72 h): 4.55
CNC(=O)c1cc(Oc2ccc(NC(=O)Nc3ccc(Cl)c(C(F)(F)F)c3)cc2)ccn1 — pIC50 (MTT; 72 h): 5.25
COc1cccc2c1C(=O)c1c(O)c3c(c(O)c1C2=O)C[C@@](O)(C(=O)CO)C[C@@H]3O[C@H]1C[C@H](N)[C@H](O)[C@H](C)O1 — pIC50 (MTT; 72 h): 5.57
